Laboratory results taken from ChEMBL document CHEMBL5303300, “EUbOPEN Chemogenomics Library - Multiplex” (2023).
“And” between values parts separate entries of the source, which are not always exact repeats. Identical values can stand only once.

System: HEK-293T
Assay: Multiplex assay against HEK293T
Format: toxicity, cell-based
Details: human, number of replicates 2
Summary of the method: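 Cells were classed with CellPathfinder machine-learning gating, first as Hoechst high-intensity objects or normal cells, then (normal cells) as healthy, pyknosed or fragmented nuclei, and finally (pyknosed cells) as mitotic or apoptotic. Staining of live cells at seeding used Hoechst33342, BioTracker Green Microtubule Cytoskeleton Dye, MitoTracker Red and Annexin V Alexa Fluor 680, with imaging on a CQ1 microscope at 37°C and 5% CO2 after compound addition. Tubulin, mitochondrial-mass and membrane-permeability phenotypes are per cents of healthy-nucleus cells.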

[1] = 12 h, 1 µM, compound concentration 1 uM
[2] = 12 h, 10 µM, compound concentration 10 uM
[3] = 24 h, 1 µM, compound concentration 1 uM
[4] = 24 h, 10 µM, compound concentration 10 uM
[5] = 48 h, 1 µM, compound concentration 1 uM
[6] = 48 h, 10 µM, compound concentration 10 uM

Compound: CN(C)[C@H]1CC[C@H](Nc2ncc3ncnc(Nc4ccc(F)c(Cl)c4)c3n2)CC1
- Population Apoptotic (%) [1]: 46% and 50%
- Population Fragmented Nuclei (%) [1]: 4% and 5%
- Population Healthy Nuclei (%) [1]: 88% and 87%
- Population Hoechst High Intensity Objects (%) [1]: 9% and 10%
- Population Membrane Permeable-Phenotype (%) [1]: 2% and 1%
- Population Mitochondria Different-Phenotype (%) [1]: 14% and 10%
- Population Mitotic Cells (%) [1]: 53% and 50%
- Population Normal (%) [1]: 90% and 89%
- Population Pyknosed Nuclei (%) [1]: 7%
- Population Tubulin-Different-Phenotype (%) [1]: 45% and 36%
- Total Cell Count [1]: 608 and 681
- Population Apoptotic (%) [2]: 30% and 17%
- Population Fragmented Nuclei (%) [2]: 6% and 7%
- Population Healthy Nuclei (%) [2]: 82% and 79%
- Population Hoechst High Intensity Objects (%) [2]: 47% and 50%
- Population Membrane Permeable-Phenotype (%) [2]: 3% and 4%
- Population Mitochondria Different-Phenotype (%) [2]: 6% and 5%
- Population Mitotic Cells (%) [2]: 69% and 82%
- Population Normal (%) [2]: 52% and 49%
- Population Pyknosed Nuclei (%) [2]: 10% and 13%
- Population Tubulin-Different-Phenotype (%) [2]: 33% and 29%
- Total Cell Count [2]: 768 and 714
- Population Apoptotic (%) [3]: 40% and 51%
- Population Fragmented Nuclei (%) [3]: 7% and 8%
- Population Healthy Nuclei (%) [3]: 87% and 88%
- Population Hoechst High Intensity Objects (%) [3]: 10% and 11%
- Population Membrane Permeable-Phenotype (%) [3]: 2% and 1%
- Population Mitochondria Different-Phenotype (%) [3]: 4% and 3%
- Population Mitotic Cells (%) [3]: 60% and 48%
- Population Normal (%) [3]: 89% and 88%
- Population Pyknosed Nuclei (%) [3]: 4% and 2%
- Population Tubulin-Different-Phenotype (%) [3]: 21% and 22%
- Total Cell Count [3]: 1021 and 1110
- Population Apoptotic (%) [4]: 17% and 13%
- Population Fragmented Nuclei (%) [4]: 8% and 9%
- Population Healthy Nuclei (%) [4]: 82% and 77%
- Population Hoechst High Intensity Objects (%) [4]: 44% and 49%
- Population Membrane Permeable-Phenotype (%) [4]: 2%
- Population Mitochondria Different-Phenotype (%) [4]: 2% and 4%
- Population Mitotic Cells (%) [4]: 82% and 86%
- Population Normal (%) [4]: 55% and 50%
- Population Pyknosed Nuclei (%) [4]: 8% and 13%
- Population Tubulin-Different-Phenotype (%) [4]: 24% and 21%
- Total Cell Count [4]: 1161 and 1002
- Population Apoptotic (%) [5]: 17% and 35%
- Population Fragmented Nuclei (%) [5]: 23% and 21%
- Population Healthy Nuclei (%) [5]: 74% and 76%
- Population Hoechst High Intensity Objects (%) [5]: 12% and 15%
- Population Membrane Permeable-Phenotype (%) [5]: 4% and 3%
- Population Mitochondria Different-Phenotype (%) [5]: 0%
- Population Mitotic Cells (%) [5]: 82% and 64%
- Population Normal (%) [5]: 87% and 84%
- Population Pyknosed Nuclei (%) [5]: 2% and 1%
- Population Tubulin-Different-Phenotype (%) [5]: 9% and 13%
- Total Cell Count [5]: 2456 and 2598
- Population Apoptotic (%) [6]: 24% and 15%
- Population Fragmented Nuclei (%) [6]: 22% and 17%
- Population Healthy Nuclei (%) [6]: 74%
- Population Hoechst High Intensity Objects (%) [6]: 36% and 42%
- Population Membrane Permeable-Phenotype (%) [6]: 3%
- Population Mitochondria Different-Phenotype (%) [6]: 0%
- Population Mitotic Cells (%) [6]: 75% and 84%
- Population Normal (%) [6]: 63% and 57%
- Population Pyknosed Nuclei (%) [6]: 3% and 7%
- Population Tubulin-Different-Phenotype (%) [6]: 14% and 15%
- Total Cell Count [6]: 2410 and 1820

Compound: N=C(N)NCCC[C@H](NC(=O)COCC(c1ccccc1)c1ccccc1)C(=O)O.O=C(O)C(F)(F)F
- Population Apoptotic (%) [1]: 49% and 39%
- Population Fragmented Nuclei (%) [1]: 2%
- Population Healthy Nuclei (%) [1]: 85%
- Population Hoechst High Intensity Objects (%) [1]: 5% and 6%
- Population Membrane Permeable-Phenotype (%) [1]: 2% and 3%
- Population Mitochondria Different-Phenotype (%) [1]: 13% and 9%
- Population Mitotic Cells (%) [1]: 50% and 60%
- Population Normal (%) [1]: 94% and 93%
- Population Pyknosed Nuclei (%) [1]: 12% and 11%
- Population Tubulin-Different-Phenotype (%) [1]: 54% and 41%
- Total Cell Count [1]: 596 and 692
- Population Apoptotic (%) [2]: 60% and 68%
- Population Fragmented Nuclei (%) [2]: 5% and 6%
- Population Healthy Nuclei (%) [2]: 80% and 81%
- Population Hoechst High Intensity Objects (%) [2]: 9% and 8%
- Population Membrane Permeable-Phenotype (%) [2]: 2%
- Population Mitochondria Different-Phenotype (%) [2]: 19% and 14%
- Population Mitotic Cells (%) [2]: 39% and 31%
- Population Normal (%) [2]: 90% and 91%
- Population Pyknosed Nuclei (%) [2]: 14% and 12%
- Population Tubulin-Different-Phenotype (%) [2]: 55% and 41%
- Total Cell Count [2]: 543 and 565
- Population Apoptotic (%) [3]: 43% and 44%
- Population Fragmented Nuclei (%) [3]: 4%
- Population Healthy Nuclei (%) [3]: 89% and 88%
- Population Hoechst High Intensity Objects (%) [3]: 7% and 10%
- Population Membrane Permeable-Phenotype (%) [3]: 3%
- Population Mitochondria Different-Phenotype (%) [3]: 2% and 3%
- Population Mitotic Cells (%) [3]: 56% and 55%
- Population Normal (%) [3]: 92% and 89%
- Population Pyknosed Nuclei (%) [3]: 5% and 7%
- Population Tubulin-Different-Phenotype (%) [3]: 20% and 31%
- Total Cell Count [3]: 1117 and 835
- Population Apoptotic (%) [4]: 49% and 48%
- Population Fragmented Nuclei (%) [4]: 6% and 7%
- Population Healthy Nuclei (%) [4]: 83% and 79%
- Population Hoechst High Intensity Objects (%) [4]: 7%
- Population Membrane Permeable-Phenotype (%) [4]: 2%
- Population Mitochondria Different-Phenotype (%) [4]: 7% and 6%
- Population Mitotic Cells (%) [4]: 50% and 51%
- Population Normal (%) [4]: 92%
- Population Pyknosed Nuclei (%) [4]: 9% and 12%
- Population Tubulin-Different-Phenotype (%) [4]: 27% and 25%
- Total Cell Count [4]: 838 and 806
- Population Apoptotic (%) [5]: 12%
- Population Fragmented Nuclei (%) [5]: 15% and 9%
- Population Healthy Nuclei (%) [5]: 82% and 87%
- Population Hoechst High Intensity Objects (%) [5]: 9% and 7%
- Population Membrane Permeable-Phenotype (%) [5]: 5% and 4%
- Population Mitochondria Different-Phenotype (%) [5]: 0%
- Population Mitotic Cells (%) [5]: 87%
- Population Normal (%) [5]: 90% and 92%
- Population Pyknosed Nuclei (%) [5]: 2% and 3%
- Population Tubulin-Different-Phenotype (%) [5]: 10% and 14%
- Total Cell Count [5]: 3157 and 1745
- Population Apoptotic (%) [6]: 14% and 24%
- Population Fragmented Nuclei (%) [6]: 15% and 13%
- Population Healthy Nuclei (%) [6]: 81% and 83%
- Population Hoechst High Intensity Objects (%) [6]: 7% and 6%
- Population Membrane Permeable-Phenotype (%) [6]: 7% and 4%
- Population Mitochondria Different-Phenotype (%) [6]: 0%
- Population Mitotic Cells (%) [6]: 85% and 75%
- Population Normal (%) [6]: 92% and 93%
- Population Pyknosed Nuclei (%) [6]: 2%
- Population Tubulin-Different-Phenotype (%) [6]: 12% and 10%
- Total Cell Count [6]: 2204 and 2125

Compound: NCC1CCC(CNc2nc(NCc3ccccc3OC(F)(F)F)ncc2[N+](=O)[O-])CC1 (stereo not drawn)
- Population Apoptotic (%) [1]: 50% and 53%
- Population Fragmented Nuclei (%) [1]: 3% and 4%
- Population Healthy Nuclei (%) [1]: 86% and 81%
- Population Hoechst High Intensity Objects (%) [1]: 9% and 10%
- Population Membrane Permeable-Phenotype (%) [1]: 5% and 1%
- Population Mitochondria Different-Phenotype (%) [1]: 23% and 25%
- Population Mitotic Cells (%) [1]: 50% and 46%
- Population Normal (%) [1]: 90% and 89%
- Population Pyknosed Nuclei (%) [1]: 9% and 14%
- Population Tubulin-Different-Phenotype (%) [1]: 86% and 81%
- Total Cell Count [1]: 881 and 733
- Population Apoptotic (%) [2]: 73% and 77%
- Population Fragmented Nuclei (%) [2]: 6% and 2%
- Population Healthy Nuclei (%) [2]: 79% and 81%
- Population Hoechst High Intensity Objects (%) [2]: 8% and 9%
- Population Membrane Permeable-Phenotype (%) [2]: 1%
- Population Mitochondria Different-Phenotype (%) [2]: 82%
- Population Mitotic Cells (%) [2]: 26% and 22%
- Population Normal (%) [2]: 91% and 90%
- Population Pyknosed Nuclei (%) [2]: 13% and 16%
- Population Tubulin-Different-Phenotype (%) [2]: 93% and 91%
- Total Cell Count [2]: 345 and 365
- Population Apoptotic (%) [3]: 40% and 60%
- Population Fragmented Nuclei (%) [3]: 6% and 5%
- Population Healthy Nuclei (%) [3]: 85%
- Population Hoechst High Intensity Objects (%) [3]: 8% and 9%
- Population Membrane Permeable-Phenotype (%) [3]: 4% and 2%
- Population Mitochondria Different-Phenotype (%) [3]: 9% and 10%
- Population Mitotic Cells (%) [3]: 59% and 40%
- Population Normal (%) [3]: 91% and 90%
- Population Pyknosed Nuclei (%) [3]: 7% and 9%
- Population Tubulin-Different-Phenotype (%) [3]: 70% and 65%
- Total Cell Count [3]: 1307 and 1039
- Population Apoptotic (%) [4]: 67% and 68%
- Population Fragmented Nuclei (%) [4]: 4% and 2%
- Population Healthy Nuclei (%) [4]: 79% and 81%
- Population Hoechst High Intensity Objects (%) [4]: 9% and 7%
- Population Membrane Permeable-Phenotype (%) [4]: 0% and 2%
- Population Mitochondria Different-Phenotype (%) [4]: 81% and 78%
- Population Mitotic Cells (%) [4]: 32% and 31%
- Population Normal (%) [4]: 90% and 92%
- Population Pyknosed Nuclei (%) [4]: 15%
- Population Tubulin-Different-Phenotype (%) [4]: 94% and 95%
- Total Cell Count [4]: 375 and 418
- Population Apoptotic (%) [5]: 12% and 31%
- Population Fragmented Nuclei (%) [5]: 17% and 10%
- Population Healthy Nuclei (%) [5]: 80% and 86%
- Population Hoechst High Intensity Objects (%) [5]: 11% and 12%
- Population Membrane Permeable-Phenotype (%) [5]: 5% and 3%
- Population Mitochondria Different-Phenotype (%) [5]: 0% and 1%
- Population Mitotic Cells (%) [5]: 87% and 68%
- Population Normal (%) [5]: 88% and 87%
- Population Pyknosed Nuclei (%) [5]: 2% and 3%
- Population Tubulin-Different-Phenotype (%) [5]: 42% and 39%
- Total Cell Count [5]: 2914 and 2116
- Population Apoptotic (%) [6]: 67% and 62%
- Population Fragmented Nuclei (%) [6]: 6% and 5%
- Population Healthy Nuclei (%) [6]: 80%
- Population Hoechst High Intensity Objects (%) [6]: 7% and 9%
- Population Membrane Permeable-Phenotype (%) [6]: 4% and 3%
- Population Mitochondria Different-Phenotype (%) [6]: 70% and 57%
- Population Mitotic Cells (%) [6]: 32% and 37%
- Population Normal (%) [6]: 92% and 90%
- Population Pyknosed Nuclei (%) [6]: 13%
- Population Tubulin-Different-Phenotype (%) [6]: 93% and 94%
- Total Cell Count [6]: 433 and 530
